GSK3A inh: inhibitors of human GSK-3 alpha kinase; P49840; ADP-Glo luminescence, 60 min; inhibition, % at 10 µM; hit rate 0.1% among 320,000; AID 2650;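 active = more than half of replicates show inhibition above 20%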;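 note: GST-tagged GSK-3 alpha with peptide substrate and 25 µM ATP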
DYRK1A inh: inhibitors of rat Dyrk1A kinase; ADP-Glo luminescence, NFATc1 peptide; AID 504441; inhibition, % at 12.5 µM; hit rate 0.43% among 310,000; in the data active = inhibition above about 50%
GSK3beta inhib: inhibitors of human GSK3beta kinase; P49841; GST-GSK3beta kinase, ADP-Glo luminescence, 60 min; hits give low values; activity score (negative = inhibition), % at 10 µM; hit rate 0.038% among 300,000; AID 2097;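 active = more than half of replicate wells score below -50%, meaning over 50% inhibition versus plate controls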
Target sequence (P49841 whole entry, looked up): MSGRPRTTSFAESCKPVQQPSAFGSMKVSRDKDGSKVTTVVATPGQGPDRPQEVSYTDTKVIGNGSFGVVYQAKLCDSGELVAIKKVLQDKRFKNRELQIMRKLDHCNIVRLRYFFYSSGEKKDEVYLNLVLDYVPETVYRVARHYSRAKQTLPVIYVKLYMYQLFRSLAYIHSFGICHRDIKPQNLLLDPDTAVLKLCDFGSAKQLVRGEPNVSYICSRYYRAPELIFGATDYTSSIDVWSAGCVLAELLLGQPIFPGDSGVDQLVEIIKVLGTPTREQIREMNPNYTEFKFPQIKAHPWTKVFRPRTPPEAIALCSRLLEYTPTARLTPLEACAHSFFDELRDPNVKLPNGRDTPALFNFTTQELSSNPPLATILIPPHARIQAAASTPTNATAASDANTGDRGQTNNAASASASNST
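Test system: GST-fused GSK3beta enzyme, cell-free | Quantity: 1.6 ng GST-GSK3beta enzyme per well | Reagent: 25 µM ATP with peptide substrate | Schedule: 60 min enzyme reaction, room temperature | Signal: Luminescent ADP-Glo measurement of ADP formed | Read-out basis: Score relative to plate controls | Control set: DMSO and 20 µM GW8510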
STK33 kinase inh: blocks human STK33 kinase activity; inhibition, % at 10 µM; Q9BYT3; AID 2661; purified STK33, MBP phosphorylation, ADP-Glo luminescence; hit rate 0.073% among 320,000;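 active = inhibition at or above 25%, using the most active replicate where run in duplicate; inactive = inhibition below 25%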
ADP-Glo artifact: counter-screen for Dyrk1A inhibitors: ADP-Glo luciferase artifacts; shares compounds with DYRK1A inh; AID 588348; 1,300 tested, under 10 active; AC50, µM (highest dose often 12 µM); ADP-Glo luciferase artifact assay, no Dyrk1A, luminescence;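 active = fitted half-maximal dose AC50 no more than ten times the top valid tested dose, with luminescence dropping as dose rises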
Hits are given with their value; i = inactive; nt = no result shown. The sample as a whole holds a higher share of hits than the screen did.

SMILES	GSK3A inh	DYRK1A inh	GSK3beta inhib	STK33 kinase inh	ADP-Glo artifact
Cc1cc(C)cc(N=Cc2c(O)c3ccccc3oc2=O)c1	i	nt	i	i	nt
CC1(C)Cc2nc3sc4c(SCC(=O)O)ncnc4c3cc2CO1	76.4	92.5	i	i	i
COc1cc2cnc(-c3ccccc3)c(-c3ccc([N+](=O)[O-])cc3)c2cc1OC	i	51	nt	i	i
C=CCOc1ccc(/C=C2\SC(=Nc3cccnc3)NC2=O)cc1	i	60.6	i	i	i
N#C/C(=N\Nc1cccc([N+](=O)[O-])c1)C(=O)c1ccc(Br)cc1	i	78	i	i	i
C[C@@]12C(=O)N(CCc3c[nH]c4ccccc34)CC(=O)N1[C@H]1c3ccccc3OC[C@@H]1[C@@H]2c1ccccc1	i	i	nt	i	nt
NC1=NC(=O)/C(=C/c2cccs2)S1	i	53	i	i	i
COc1cccc(CC(=O)OCC(=O)c2cc(OC)c(OC)c(OC)c2)c1	i	nt	nt	i	nt
O=C(O)c1ccc(N=NNc2cccc([N+](=O)[O-])c2)cc1	i	i	i	i	nt
CCN(CC)CCCNc1nc(N)c([N+](=O)[O-])c(NCCO)n1	i	i	i	i	nt
NC(=O)c1cc2ccc(O)cc2oc1=Nc1ccccc1	nt	58.3	i	nt	i
O=C(O)c1cc(N=Cc2c(O)c3ccccc3oc2=O)ccc1O	i	82.5	i	i	i
O=C(C[n+]1cccc(CO)c1)Nc1nc2ccccc2s1	i	i	i	i	nt
CCN(CC)S(=O)(=O)c1ccc(O)c(C(=O)OCC(=O)N2c3ccccc3CC2C)c1 (configuration not stated)	i	i	i	i	nt
CCOc1ccc(-c2ccc(SCC(=O)Nc3nnc(CC)s3)nn2)cc1	i	i	i	i	nt
C=CC(C)(C)c1c2occc2c(O)c2ccc(=O)oc12	nt	i	nt	nt	nt
COc1ccc2sc(-c3ccc(S(C)(=O)=O)cc3)c(C#CCO)c2c1	i	i	nt	i	nt
COc1cc(C(C)=O)ccc1Oc1ncnc2c1cnn2-c1ccccc1	i	62	i	i	i
COc1ccc2c(c1)CCc1cn[nH]c1-2	i	51	i	i	i
COc1ccc(OC)c2c1sc(=NC(=O)C1COc3ccccc3O1)n2C (configuration not stated)	i	i	i	i	nt
Cc1ccc(N=c2oc3cc(O)ccc3cc2C(N)=O)cc1	i	77	i	i	i
COc1cc(C(C)=O)ccc1Oc1ncnc2c1cnn2-c1ccc(C)c(C)c1	nt	i	i	nt	nt
CCOC(=O)c1ccc(S(=O)(=O)NCCNCc2ccccc2)cc1	i	i	nt	i	nt
CC(C)CC(NC(=O)C1CCC(C)CC1)C(=O)Nc1ccc2c(c1)OCCO2 (configuration not stated)	i	56	i	i	i
Cc1ccc(/C=N/Nc2ncnc3nc[nH]c23)cc1	i	i	i	i	nt
SMILES	GSK3A inh	DYRK1A inh	GSK3beta inhib	STK33 kinase inh	ADP-Glo artifact
CC(=O)Nc1nc2ccc(Br)cc2s1	i	70.8	i	i	i
Oc1ccc(/C=N/Nc2ccc(C(F)(F)F)cn2)c(O)c1	i	61	i	i	i
O=C(Nc1ccccc1)[C@@H]1CC=C[C@@H]2CCN(Cc3ccccc3)C(=O)[C@@H]21	i	i	i	i	nt
Oc1ccc(/C=N/n2c(-c3ccccc3)n[nH]c2=S)cc1	i	55.2	i	34.5	i
O=C(NC1CCCC1)C(c1ccccn1)N(C(=O)c1csnn1)c1ccccc1F (configuration not stated)	i	i	i	i	nt
CC(=O)c1cc2ccc(O)cc2oc1=O	i	i	i	i	nt
CC1=C(C(=O)OCc2ccc3c(c2)OCO3)C(c2ccccc2)NC(=O)N1 (configuration not stated)	62.5	77.5	i	i	i
CCCOc1ccc(C2C(C(=O)/C=C/c3ccco3)=C(O)C(=O)N2CCN2CCOCC2)cc1OC (configuration not stated)	i	nt	i	i	nt
COC(=O)c1ccc(CNC(=O)COC(=O)c2cc(Cl)ccc2O)cc1	i	i	nt	i	nt
O=c1cc(-c2ccccc2Cl)oc2c(NS(=O)(=O)c3ccccc3C(F)(F)F)ccc(O)c12	i	59	i	i	i
C=CC(C)(C)c1c(O)c(CC=C(C)C)c(O)c2c(=O)c3ccc(O)c(O)c3oc12	i	98.6	i	i	i
C=CCN1C(=O)/C(=C/c2ccccc2)S/C1=N/c1nccs1	i	58	i	i	i
C=CCSC1=NC(=O)/C(=C/c2cccs2)S1	i	76	nt	i	i
COc1ccc(-c2csc(N=C(N)N)n2)cc1	i	81.9	i	i	i
Cc1c(Br)c(=O)oc2c(Br)c(O)ccc12	i	77	i	i	i
COc1ccc(-c2[nH]ncc2CNCC(C)(C)N2CCOCC2)cc1F	i	i	i	i	nt
O=c1oc(Nc2cccc(F)c2)nc2ccccc12	i	i	i	i	nt
Nc1ccc(-c2ccc(C(=O)O)s2)cn1	i	71.0	i	i	i
Cn1nnnc1Sc1ncnc2scc(-c3ccc[nH]3)c12	i	52.1	nt	i	i
O=C1N=C(N2CCOCC2)S/C1=C/c1cccs1	i	i	i	i	nt
COc1cccc(Nc2ncnc3ccccc23)c1	i	73	i	i	i
F[B-](F)(F)c1cncc2ccccc12	nt	i	nt	nt	nt
O=c1nc2n(c3sc4c(c13)CCCC4)C(CBr)CS2 (configuration not stated)	i	51	i	i	i
CCOc1ccccc1C(=O)Nc1ccccc1C(N)=O	i	55.8	i	i	i
COc1ccc(NC(=S)N(CCc2c(C)[nH]c3ccccc23)Cc2cccnc2)cc1	i	60	i	i	i
SMILES	GSK3A inh	DYRK1A inh	GSK3beta inhib	STK33 kinase inh	ADP-Glo artifact
C=CCn1c(SCC(=O)Nc2ccc(Cl)cn2)nnc1C1CC1	i	i	i	i	nt
O=C(Cc1ccccc1)NNC(=O)c1ccc(Br)o1	nt	i	i	nt	nt
CC(/C=C1\SC(=Nc2cccnc2)NC1=O)=C\c1ccccc1	i	nt	i	i	nt
Cc1cc(N2CCC(C)CC2)nc2cccc(O)c12	i	50.7	i	i	i
Cc1ccc(C(C)C)c(OCC(=O)NNCC(=O)Nc2cccc(F)c2)c1	i	i	nt	i	nt
COc1ccc2c(C#CCCO)c(-c3ccc(S(C)(=O)=O)cc3)sc2c1	i	56.4	nt	i	i
Oc1ccc(/C=N/Nc2cccc(Cl)n2)c(O)c1	i	i	i	i	nt
Fc1cccc(/C=N/Nc2ncnc3nc[nH]c23)c1	68	73	i	i	i
CCOC(=O)[C@H]1[C@H]2COc3ccc(Cl)cc3[C@@H]2N2C(=O)[C@@H](CO)NC(=O)[C@@]12C	i	i	nt	i	nt
Cc1cccc(CNc2ncnc3ccc(-c4ccoc4)cc23)c1	i	66	nt	i	i
CCc1ccc2c(c1)/C(=N/OC)C(=O)N2	nt	i	i	i	nt
Fc1ccccc1/C=N/Nc1ncnc2nc[nH]c12	65	55	i	i	i

Source: PubChem
